Data on 18 molecules can be found in ChEMBL document CHEMBL1145813, “Synthesis and evaluation of 11C-labeled 6-substituted 2-arylbenzothiazoles as amyloid imaging agents” (J Med Chem, 2003).

The nature of series [1]: Apparent lipophilicity was determined.
A short description of series [2]: Percent injected dose per gram of compound to Swiss-Webster mice brain was measured after 2 min of intravenous injection. The series is classed as functional, Mus musculus. Summed up: (§1)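 Female Swiss-Webster mice (23–35 g) received 0.37–3.7 MBq of high specific activity (>7.4 GBq/μmol) 11C-labeled derivative by lateral tail vein, in ≤0.10 mL of 93% isotonic saline/7% ethanol. Mice were killed at 2 or 30 min, and whole brain minus cerebellum was gamma-counted and decay-corrected against injectate standards. %ID/g was multiplied by body weight (kg). The 2 min/30 min ratio was taken from these values.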

Series [3] is described as follows: Percent injected dose per gram of compound to Swiss-Webster mice brain was measured after 30 min of intravenous injection. The format is functional, Mus musculus. The method in brief: as §1
Series [4] is described as follows: Ratio of percent injected dose per gram of compound to Swiss-Webster mice brain after 2 min and 30 min of intravenous injection. The format is functional. The method in brief: as §1
Series [5] has as its target Amyloid-beta precursor protein (Homo sapiens, UniProt P05067). Description: Binding affinity for Amyloid beta 1-40 aggregates in competition with [N-methyl-3H] BTA-1.

Each structure is given as a SMILES string. pKi: −log10 of the molar value.

Chain of Amyloid-beta precursor protein (P05067 whole entry): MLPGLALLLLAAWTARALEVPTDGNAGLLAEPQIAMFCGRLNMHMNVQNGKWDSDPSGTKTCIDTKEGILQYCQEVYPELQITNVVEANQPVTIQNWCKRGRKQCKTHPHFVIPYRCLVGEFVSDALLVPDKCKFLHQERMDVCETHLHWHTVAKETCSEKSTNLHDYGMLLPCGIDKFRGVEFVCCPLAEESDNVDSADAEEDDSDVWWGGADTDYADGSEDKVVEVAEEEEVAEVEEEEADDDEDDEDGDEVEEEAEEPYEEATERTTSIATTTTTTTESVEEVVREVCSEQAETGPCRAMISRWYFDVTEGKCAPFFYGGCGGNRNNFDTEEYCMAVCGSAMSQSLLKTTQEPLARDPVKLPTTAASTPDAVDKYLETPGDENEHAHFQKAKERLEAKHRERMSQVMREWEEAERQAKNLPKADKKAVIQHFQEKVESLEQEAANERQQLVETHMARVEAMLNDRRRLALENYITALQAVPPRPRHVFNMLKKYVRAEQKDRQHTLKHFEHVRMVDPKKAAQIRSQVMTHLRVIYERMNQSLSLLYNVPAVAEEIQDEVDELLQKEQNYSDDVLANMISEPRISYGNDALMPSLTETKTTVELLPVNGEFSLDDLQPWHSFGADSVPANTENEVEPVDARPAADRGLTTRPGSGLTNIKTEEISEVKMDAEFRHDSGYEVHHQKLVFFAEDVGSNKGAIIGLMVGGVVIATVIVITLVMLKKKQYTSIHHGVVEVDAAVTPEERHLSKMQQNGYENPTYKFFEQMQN

Regarding `CNc1ccc(-c2nc3ccc(C)cc3s2)cc1`, the chromatographic logD in series [1] is 3.1. Moreover, the values for the ID in series [2] and in series [3] were 0.22% and 0.083%, respectively.

For the molecule `CNc1ccc(-c2nc3ccc(C#N)cc3s2)cc1`, the Ratio in series [4] was 5. Also, in series [1], the chromatographic logD came out at 2.5. Also, the pKi in series [5] is 8.07. Moreover, the ID in series [2] turned out to be 0.32%; in series [3], 0.063%.

For `Nc1ccc(-c2nc3ccccc3s2)cc1`, the chromatographic logD in series [1] is 2. In series [5], this molecule had a pKi of 7.43.

As for `CN(C)c1ccc(-c2nc3ccc(Br)cc3s2)cc1`, the Ratio in series [4] is recorded as 0.49. Also, the chromatographic logD in series [1] was determined as 4.4. Besides, the pKi in series [5] was 8.54. Also, the ID in series [2] is on record as 0.054%; in series [3] it was 0.11%.

For `CN(C)c1ccc(-c2nc3ccc(C#N)cc3s2)cc1`, the Ratio in series [4] is 2.5. Also, the chromatographic logD in series [1] stood at 3.2. For the same molecule, in series [5], the pKi is 7.96. Besides, the ID in series [2] amounted to 0.24%; in series [3], 0.097%.

On to `Nc1ccc(-c2nc3ccc(Br)cc3s2)cc1`, for which, in series [1], the chromatographic logD worked out at 2.9. Further, the pKi in series [5] was 8.14.

`CN(C)c1ccc(-c2nc3ccccc3s2)cc1`: the Ratio in series [4] is 2.5. For the same molecule, the chromatographic logD in series [1] worked out at 3.4. The same molecule gave a pKi in series [5] of 8.40. For the same molecule, the ID in series [2] came to 0.19%; in series [3] it was 0.078%.

In the case of `COc1ccc2nc(-c3ccc(N)cc3)sc2c1`, the Ratio in series [4] stood at 3.8. Moreover, the chromatographic logD in series [1] is 1.9. Moreover, the pKi in series [5] was 8.15. The ID in series [2] is recorded as 0.32%; in series [3], 0.084%.

For `CNc1ccc(-c2nc3ccccc3s2)cc1`, the chromatographic logD in series [1] came out at 2.7. The ID was 0.43% in series [2] and 0.057% in series [3].

Consider `CNc1ccc(-c2nc3ccc(OC)cc3s2)cc1`, for which the Ratio in series [4] is on record as 3.2. For the same molecule, the chromatographic logD in series [1] is 2.6. Further, the pKi in series [5] was 8.31. The ID in series [2] is recorded as 0.33%; in series [3] it was 0.1%.

Consider `Cc1ccc2nc(-c3ccc(N)cc3)sc2c1`, for which the chromatographic logD in series [1] was determined as 2.4. For the same molecule, the pKi in series [5] was 8.02.

`Nc1ccc(-c2nc3ccc(O)cc3s2)cc1`: in series [5], the pKi is 7.34.

Regarding `CNc1ccc(-c2nc3ccc(Br)cc3s2)cc1`, the Ratio in series [4] was determined as 1. The chromatographic logD in series [1] came to 3.6. For the same molecule, in series [5], the pKi was 8.77. Besides, the ID in series [2] and in series [3] was 0.12% in each case.

With `N#Cc1ccc2nc(-c3ccc(N)cc3)sc2c1`, the chromatographic logD in series [1] came out at 1.8. In series [5], the pKi is 7.19.

Take `COc1ccc2nc(-c3ccc(N(C)C)cc3)sc2c1`: the Ratio in series [4] was determined as 1.1. Further, the chromatographic logD in series [1] was determined as 3.3. In series [5], this molecule had a pKi of 8.72. In addition, the figures for the ID in series [2] and in series [3] were 0.16% and 0.14%, respectively.

`CNc1ccc(-c2nc3ccc(O)cc3s2)cc1` [PITTSBURGH COMPOUND B UNLABELLED]: the values for the ID in series [2] and in series [3] were 0.21% and 0.018%, respectively.

Turning to `Cc1ccc2nc(-c3ccc(N(C)C)cc3)sc2c1`, the Ratio in series [4] is given as 0.52. For the same molecule, the chromatographic logD in series [1] worked out at 3.8. In series [5], this molecule had a negative logarithm of the Ki (pKi) of 7.19. Further, the ID in series [2] was 0.078%; in series [3], 0.15%.

For the molecule `CN(C)c1ccc(-c2nc3ccc(O)cc3s2)cc1`, in series [4], the Ratio is reported as 3. In addition, in series [1], the chromatographic logD was determined as 2. In series [5], the pKi was 8.36. In addition, the figures for the ID in series [2] and in series [3] were 0.32% and 0.1%, respectively.

A word on the chromatographic logD: it is lipophilicity estimated from chromatographic retention. The term pKi denotes the Ki on a negative log10 scale, so that one unit is a factor of ten.
